Results as given in ChEMBL document CHEMBL1133004, “3-Alkylamino-4H-pyrido[2,3-e]-1,2,4-thiadiazine 1,1-dioxides structurally related to diazoxide and pinacidil as potassium channel openers acting on vascular smooth muscle cells: design, synthesis, and pharmacological evaluation” (2000).

Experiments:
Assay type in all cases: functional
Cavia porcellus = species on record: Cavia porcellus; assay: Inhibition of electrically stimulated contractions of guinea pig ileum segments.; conditions: read-out: ED50 (the source's name)
In short: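 Ileum segments (4 cm, taken ≥10 cm from cecum) from adult guinea pigs (300-400 g), 1 g initial load, Krebs-bicarbonate at 37 °C, gassed 95% O2/5% CO2. Coaxial stimulation at 0.5-ms pulses, 0.1 Hz, 5-25 V, with isometric recording. Drug was added cumulatively to maximal effect and expressed as % of the 5-min pre-drug response. ED50 was assessed graphically.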

Rattus norvegicus [1] = species on record: Rattus norvegicus; assay: Insulin secretion from rat pancreatic islets (RIS) in the presence of 16.7 mM glucose at 50 uM
In short: (§1)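 Collagenase-isolated islets from fed Wistar rats (180-220 g), in groups of 10. Preincubated 30 min at 37 °C in bicarbonate salt medium with 2.8 mM glucose and 0.5% albumin under O2/CO2. Then incubated 90 min at 37 °C with 16.7 mM glucose plus drug. Insulin was measured by radioimmunoassay against a rat insulin standard and reported as % residual release.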

Rattus norvegicus [2] = species on record: Rattus norvegicus; assay: Concentration giving 50% relaxation of the 30 mM KCL-induced contraction of rat aorta rings; conditions: read-out: ED50 (the source's name)
In short: (§2)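 Endothelium-denuded aortic rings (3-4 mm) from fed Wistar rats (250-300 g), held at 1 g tension in Krebs-bicarbonate at 37 °C under O2/CO2 (95/5), isometric recording. After 60 min equilibration, contracted with 30 or 80 mM KCl as specified. At plateau, drug was added cumulatively to maximal relaxation or 1 mM. Glibenclamide (1 or 10 µM) was present throughout where stated. ED50 was read graphically as 50% inhibition of the KCl plateau.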

Rattus norvegicus [3] = species on record: Rattus norvegicus; assay: Effect on Oxytocin-Induced contractions of rat uterus at concentrations 100 uM
In short: (§3)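 Uterine horns from fed Wistar rats (150-200 g) primed the day before with im diethylstilboestrol dipropionate (0.1 mL/100 g of 1 mg/mL oily solution). Horns were superfused with Tyrode at 37 °C under O2/CO2 (95/5). 20 mU oxytocin was injected at 10-min intervals until contractions (AUC) were constant, then repeated ≥3 times per drug concentration. Response is given as % of the drug-free oxytocin contraction.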

Rattus norvegicus [4] = species on record: Rattus norvegicus; assay: Effect on Oxytocin-Induced contractions of rat uterus at concentrations 50 uM; in short: as §3
Rattus norvegicus [5] = species on record: Rattus norvegicus; assay: Effect on Oxytocin-Induced contractions of rat uterus at concentrations 10 uM; in short: as §3
Rattus norvegicus [6] = species on record: Rattus norvegicus; assay: Effect on contractile activity of 30 mM potassium-Depolarized rat aorta incubated in the presence of 10 uM Glibenclamide; conditions: read-out: ED50 (the source's name); in short: as §2
Rattus norvegicus [7] = species on record: Rattus norvegicus; assay: Compound is evaluated for the effect on Oxytocin-Induced contractions of rat uterus at 10 uM; in short: as §3
Rattus norvegicus [8] = species on record: Rattus norvegicus; assay: Compound is evaluated for the effect on Oxytocin-Induced contractions of rat uterus at 100 uM; in short: as §3
Rattus norvegicus [9] = species on record: Rattus norvegicus; assay: Effect on Insulin secretion from rat pancreatic islets (RIS) in the presence of 16.7 mM glucose at 10 uM; in short: as §1
Rattus norvegicus [10] = species on record: Rattus norvegicus; assay: Effect on contractile activity of 80 mM potassium-Depolarized rat aorta; conditions: read-out: ED50 (the source's name); in short: as §2
Rattus norvegicus [11] = species on record: Rattus norvegicus; assay: Effect on contractile activity of 30 mM potassium-Depolarized rat aorta incubated in the presence of 1 uM Glibenclamide; conditions: read-out: ED50 (the source's name); in short: as §2
Rattus norvegicus [12] = species on record: Rattus norvegicus; assay: Effect on contractile activity of 30 mM potassium-Depolarized rat aorta incubated in the absence of Glibenclamide; conditions: read-out: ED50 (the source's name); in short: as §2
Rattus norvegicus [13] = species on record: Rattus norvegicus; assay: Compound is evaluated for the effect on Oxytocin-Induced contractions of rat uterus at 50 uM; in short: as §3
Rattus norvegicus [14] = species on record: Rattus norvegicus; assay: Effect on Oxytocin-Induced contractions of rat uterus at 50 uM; in short: as §3
Rattus norvegicus [15] = species on record: Rattus norvegicus; assay: Effect on Oxytocin-Induced contractions of rat uterus at 10 uM; in short: as §3
Rattus norvegicus [16] = species on record: Rattus norvegicus; assay: Effect on Oxytocin-Induced contractions of rat uterus at 100 uM; in short: as §3

SMILES | EC50 (Cavia porcellus) [µM] | RIS (Rattus norvegicus [1]) [%] | EC50 (Rattus norvegicus [2]) [µM] | also measured
C[C@H](NC1=NS(=O)(=O)c2cccnc2N1)C1CCCCC1 | > 300 | 76.2 | 25.2 | –
CCC(C)NC1=NS(=O)(=O)c2cccnc2N1 (stereo unspecified) | – | 85.9 | 50.9 | –
CC1=NS(=O)(=O)c2cc(Cl)cnc2N1 | – | 87.4 | > 300 | –
CC(Cc1ccc(O)cc1)NCC(O)c1cc(O)cc(O)c1 (stereo unspecified) [FENOTEROL] | – | – | – | Contraction (Rattus norvegicus [3]): 35.5%; Contraction (Rattus norvegicus [4]): 36.3%; Contraction (Rattus norvegicus [5]): 38.4%
O=S1(=O)N=C(NCc2ccccc2)Nc2ncccc21 | > 300 | 86.2 | 21.9 | –
CC1=Nc2ccc(Cl)cc2S(=O)(=O)N1 [DIAZOXIDE] | > 300 | 28.8 | 19.3 | EC50 (Rattus norvegicus [6]): 163 µM; Contraction (Rattus norvegicus [7]): 93.8%; Contraction (Rattus norvegicus [8]): 67.7%; RIS (Rattus norvegicus [9]): 70%; EC50 (Rattus norvegicus [10]): > 300 µM; EC50 (Rattus norvegicus [11]): 85.8 µM; EC50 (Rattus norvegicus [12]): 19.5 µM; Contraction (Rattus norvegicus [13]): 76.3%
O=S1(=O)N=C(NCC2CCCCC2)Nc2ncccc21 | 145 | 94.2 | 45.7 | –
CC(C)NC1=NS(=O)(=O)c2cc(Cl)cnc2N1 | > 300 | 74.4 | 14.6 | –
O=S1(=O)NC(NCc2ccccc2)=Nc2ncc(Cl)cc21 | – | 74.1 | 43.6 | Contraction (Rattus norvegicus [14]): 98.9%; Contraction (Rattus norvegicus [15]): 108.2%; Contraction (Rattus norvegicus [16]): 71.9%
O=S1(=O)NC(NCC2CCCCC2)=Nc2ncc(Cl)cc21 | 17.4 | 57.7 | 38.2 | Contraction (Rattus norvegicus [14]): 95.1%; RIS (Rattus norvegicus [9]): 76.8%; Contraction (Rattus norvegicus [15]): 96.3%; Contraction (Rattus norvegicus [16]): 90.4%
C[C@H](NC1=NS(=O)(=O)c2cc(Cl)cnc2N1)C1CCCCC1 | 20.4 | 11.8 | 3.8 | Contraction (Rattus norvegicus [14]): 71.4%; RIS (Rattus norvegicus [9]): 71.9%; Contraction (Rattus norvegicus [15]): 84.9%; Contraction (Rattus norvegicus [16]): 43.7%
CC(NC1=NS(=O)(=O)c2cc(Cl)cnc2N1)C(C)(C)C (stereo unspecified) | > 300 | 41.5 | 2.3 | EC50 (Rattus norvegicus [6]): 33.9 µM; Contraction (Rattus norvegicus [7]): 97.6%; Contraction (Rattus norvegicus [8]): 51%; EC50 (Rattus norvegicus [10]): 33 µM; EC50 (Rattus norvegicus [11]): 22.6 µM; EC50 (Rattus norvegicus [12]): 1.6 µM; Contraction (Rattus norvegicus [13]): 67.9%
CC(NC1=NS(=O)(=O)c2cccnc2N1)C(C)(C)C (stereo unspecified) | > 300 | 98.9 | 7.5 | EC50 (Rattus norvegicus [6]): 107 µM; EC50 (Rattus norvegicus [10]): > 300 µM; Contraction (Rattus norvegicus [3]): 57.5%; EC50 (Rattus norvegicus [11]): 65.2 µM; Contraction (Rattus norvegicus [4]): 68%; EC50 (Rattus norvegicus [12]): 10.1 µM; Contraction (Rattus norvegicus [5]): 93.8%
CC(C)C(C)NC1=NS(=O)(=O)c2cccnc2N1 (stereo unspecified) | > 300 | 87.9 | 27.1 | EC50 (Rattus norvegicus [10]): > 300 µM; EC50 (Rattus norvegicus [12]): 27.1 µM
C[C@H](NC1=NS(=O)(=O)c2cc(Cl)cnc2N1)c1ccccc1 | – | 45.9 | 21.2 | Contraction (Rattus norvegicus [14]): 79.3%; Contraction (Rattus norvegicus [15]): 91%; Contraction (Rattus norvegicus [16]): 41.1%
C[C@@H](NC1=NS(=O)(=O)c2cccnc2N1)C1CCCCC1 | > 300 | 79.9 | 29.2 | –
CC(C)C(C)NC1=NS(=O)(=O)c2cc(Cl)cnc2N1 (stereo unspecified) | > 300 | 59.3 | 10.6 | EC50 (Rattus norvegicus [6]): 45.1 µM; EC50 (Rattus norvegicus [10]): 49.3 µM; EC50 (Rattus norvegicus [11]): 34.1 µM; EC50 (Rattus norvegicus [12]): 8.2 µM
C[C@@H](NC1=NS(=O)(=O)c2cc(Cl)cnc2N1)c1ccccc1 | – | 52.3 | 38.8 | Contraction (Rattus norvegicus [14]): 59.4%; Contraction (Rattus norvegicus [15]): 88.4%; Contraction (Rattus norvegicus [16]): 32.6%
CC(C)C(C)NC1=NS(=O)(=O)c2cnccc2N1 (stereo unspecified) | > 300 | 7.1 | 154 | RIS (Rattus norvegicus [9]): 26.8%
CCC(C)NC1=NS(=O)(=O)c2cc(Cl)cnc2N1 (stereo unspecified) | – | 62.7 | 20 | –
C[C@@H](NC1=NS(=O)(=O)c2cc(Cl)cnc2N1)C1CCCCC1 | 13.6 | 6.7 | 3.5 | EC50 (Rattus norvegicus [6]): 8.6 µM; Contraction (Rattus norvegicus [14]): 50.9%; RIS (Rattus norvegicus [9]): 71.3%; EC50 (Rattus norvegicus [10]): 12.3 µM; EC50 (Rattus norvegicus [11]): 5 µM; EC50 (Rattus norvegicus [12]): 3.7 µM; Contraction (Rattus norvegicus [15]): 70.6%; Contraction (Rattus norvegicus [16]): 22.9%
C[C@H](NC1=NS(=O)(=O)c2cccnc2N1)c1ccccc1 | > 300 | 73.3 | 9.9 | –
CC(C)NC1=NS(=O)(=O)c2cccnc2N1 | > 300 | 78.7 | 132 | –
CC(N/C(=N\C#N)Nc1ccncc1)C(C)(C)C (stereo unspecified) [PINACIDIL ANHYDROUS] | 9.2 | 92.1 | 0.5 | EC50 (Rattus norvegicus [6]): 42.5 µM; Contraction (Rattus norvegicus [7]): 58.1%; Contraction (Rattus norvegicus [8]): 38.1%; RIS (Rattus norvegicus [9]): 96%; EC50 (Rattus norvegicus [10]): 16 µM; EC50 (Rattus norvegicus [11]): 10.4 µM; EC50 (Rattus norvegicus [12]): 0.2 µM; Contraction (Rattus norvegicus [13]): 35.5%
C[C@@H](NC1=NS(=O)(=O)c2cccnc2N1)c1ccccc1 | > 300 | 71.6 | 65.2 | –
